Values after ≈ are worked out from the molar mass of the structure shown. Active and inactive are the calls of the source. The calls are words filed in the database; no cut-off is given here.
Columns and labels:
Aspergillus flavus [1] = assay: Antifungal activity against Aspergillus flavus NCIM 524 at MIC after 3 to 4 days; assay type: functional
Escherichia coli [2] = assay: Antibacterial activity against Escherichia coli ATTC 25922 at MIC after 3 to 4 days by disc diffusion method; assay type: functional
In short: (§1)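 Agar well diffusion: seeded agar plates dried 1 h at 37 °C, wells punched and filled with test compound at MIC level in DMSO; DMSO solvent control. Plates in triplicate, kept at 37 °C for 3–4 days; zone of inhibition read.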

Pseudomonas aeruginosa [3] = assay: Antibacterial activity against Pseudomonas aeruginosa ATTC 27853 after 16 to 18 hrs by serial dilution method; assay type: functional
In short: (§2)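 Serial drug dilutions in Mueller-Hinton broth adjusted to pH 5.0 with phosphate buffer, inoculated with standardized bacterial suspension, incubated 16–18 h at 37 °C; MIC taken as lowest concentration without conspicuous growth.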

Staphylococcus aureus [4] = assay: Antibacterial activity against Staphylococcus aureus ATTC 25923 after 16 to 18 hrs by serial dilution method; assay type: functional; in short: as §2
Mus musculus [5] = assay: Analgesic activity Wistar albino mouse assessed as tail withdrawal latency time at 100 mg/kg, po administered by intragastric tube after 120 mins (reference value: 1.363 +/- 0.1297 sec); assay type: functional
Staphylococcus aureus [6] = assay: Antibacterial activity against Staphylococcus aureus ATTC 25923 at MIC after 3 to 4 days by disc diffusion method; assay type: functional; in short: as §1
Aspergillus fumigatus [7] = assay: Antifungal activity against Aspergillus fumigatus NCIM 902 by serial plate dilution method; assay type: functional
Mus musculus [8] = assay: Analgesic activity Wistar albino mouse assessed as tail withdrawal latency time at 100 mg/kg, po administered by intragastric tube after 180 mins (reference value: 1.363 +/- 0.1297 sec); assay type: functional
Pseudomonas aeruginosa [9] = assay: Antibacterial activity against Pseudomonas aeruginosa ATTC 27853 at MIC after 3 to 4 days by disc diffusion method; assay type: functional; in short: as §1
Mus musculus [10] = assay: Analgesic activity Wistar albino mouse assessed as tail withdrawal latency time at 100 mg/kg, po administered by intragastric tube after 60 mins (reference value: 1.363 +/- 0.1297 sec); assay type: functional
Talaromyces marneffei [11] = assay: Antifungal activity against recultured Penicillium marneffei by serial plate dilution method; assay type: functional
Talaromyces marneffei [12] = assay: Antifungal activity against recultured Penicillium marneffei at MIC after 3 to 4 days; assay type: functional
Klebsiella pneumoniae [13] = assay: Antibacterial activity against recultured Klebsiella pneumoniae after 16 to 18 hrs by serial dilution method; assay type: functional; in short: as §2
[14] = test system: Trichophyton mentagrophytes; assay: Antifungal activity against recultured Trichophyton mentagrophytes at MIC after 3 to 4 days; assay type: functional
Klebsiella pneumoniae [15] = assay: Antibacterial activity against recultured Klebsiella pneumoniae at MIC after 3 to 4 days by disc diffusion method; assay type: functional; in short: as §1
Aspergillus flavus [16] = assay: Antifungal activity against Aspergillus flavus NCIM 524 by serial plate dilution method; assay type: functional
Escherichia coli [17] = assay: Antibacterial activity against Escherichia coli ATTC 25922 after 16 to 18 hrs by serial dilution method; assay type: functional; in short: as §2
Aspergillus fumigatus [18] = assay: Antifungal activity against Aspergillus fumigatus NCIM 902 at MIC after 3 to 4 days; assay type: functional
[19] = test system: Trichophyton mentagrophytes; assay: Antifungal activity against recultured Trichophyton mentagrophytes by serial plate dilution method; assay type: functional
Rattus norvegicus = assay: Antiinflammatory activity rat assessed as reduction of carrageenan-induced paw oedema at 100 mg/kg, po administered 30 mins before carrageenan challenge measured after 60 to 180 mins; assay type: functional, organism-based; design: dose 100 mg/kg
In short: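 Rats randomly assigned, 100 mg/kg orally as suspension in 1% carboxymethyl cellulose, 30 min before carrageenan injected into right hind paw. Paw thickness measured with vernier callipers at 60, 120 and 180 min. Diclofenac reference; mean ± SEM, n = 6, vs vehicle control.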

| SMILES | MIC (Pseudomonas aeruginosa [3]) [µM] | MIC (Staphylococcus aureus [4]) [µM] | MIC (Aspergillus fumigatus [7]) [µM] | MIC (Talaromyces marneffei [11]) [µM] | MIC (Klebsiella pneumoniae [13]) [µM] | MIC (Aspergillus flavus [16]) [µM] | MIC (Escherichia coli [17]) [µM] | MIC [19] [µM] | diameter of the inhibition zone (DIZ) (Aspergillus flavus [1]) [mm] | diameter of the inhibition zone (DIZ) (Escherichia coli [2]) [mm] | Time (Mus musculus [5]) [s] | diameter of the inhibition zone (DIZ) (Staphylococcus aureus [6]) [mm] | Time (Mus musculus [8]) [s] | diameter of the inhibition zone (DIZ) (Pseudomonas aeruginosa [9]) [mm] | Time (Mus musculus [10]) [s] | diameter of the inhibition zone (DIZ) (Talaromyces marneffei [12]) [mm] | diameter of the inhibition zone (DIZ) [14] [mm] | diameter of the inhibition zone (DIZ) (Klebsiella pneumoniae [15]) [mm] | diameter of the inhibition zone (DIZ) (Aspergillus fumigatus [18]) [mm] | Activity (Rattus norvegicus) |
| --- | --- | --- | --- | --- | --- | --- | --- | --- | --- | --- | --- | --- | --- | --- | --- | --- | --- | --- | --- | --- |
| COc1ccc(Br)c(-c2nnc3sc(-c4ccc(C)cc4)nn23)c1 | 31.1 (≈ 12.5 µg/mL) | 15.8 (≈ 6.32 µg/mL) | 31.1 (≈ 12.5 µg/mL) | 31.1 (≈ 12.5 µg/mL) | 15.8 (≈ 6.32 µg/mL) | 31.1 (≈ 12.5 µg/mL) | 15.8 (≈ 6.32 µg/mL) | 15.8 (≈ 6.32 µg/mL) | 11 | 16 | 2.681 | 16 | 2.47 | 11 | 2.384 | 11 | 16 | 16 | 11 | Active |
| COc1ccc(Br)c(-c2nnc3n2NC(c2ccccc2)S3)c1 (stereo not given) | 32.1 (≈ 12.5 µg/mL) | 32.1 (≈ 12.5 µg/mL) | 6.25 (≈ 2.43 µg/mL) | 6.25 (≈ 2.43 µg/mL) | 32.1 (≈ 12.5 µg/mL) | 12.5 (≈ 4.87 µg/mL) | 16.1 (≈ 6.25 µg/mL) | 12.5 (≈ 4.87 µg/mL) | 11 | 16 | 3.46 | 11 | 3.391 | 11 | 3.181 | 16 | 11 | 11 | 16 | – |
| COc1ccc(Br)c(-c2nnc3sc(-c4ccc(I)cc4I)nn23)c1 | 19.6 (≈ 12.5 µg/mL) | 19.6 (≈ 12.5 µg/mL) | 19.6 (≈ 12.5 µg/mL) | 19.6 (≈ 12.5 µg/mL) | 19.6 (≈ 12.5 µg/mL) | 19.6 (≈ 12.5 µg/mL) | 19.6 (≈ 12.5 µg/mL) | 19.6 (≈ 12.5 µg/mL) | 11 | 11 | 2.088 | 11 | 2.225 | 11 | 2.038 | 11 | 11 | 11 | 11 | – |
| CC1(C)S[C@@H]2[C@H](NC(=O)[C@H](N)c3ccccc3)C(=O)N2[C@H]1C(=O)O [AMPICILLIN] | 17.9 (≈ 6.25 µg/mL) | 4.46 (≈ 1.56 µg/mL) | – | – | 17.9 (≈ 6.25 µg/mL) | – | 17.9 (≈ 6.25 µg/mL) | – | – | 30 | – | 22 | – | 25 | – | – | – | 23 | – | – |

Stronger by MIC (Pseudomonas aeruginosa [3]), values ahead:

| MIC (Pseudomonas aeruginosa [3]) [µM] | MIC (Staphylococcus aureus [4]) [µM] | MIC (Aspergillus fumigatus [7]) [µM] | MIC (Talaromyces marneffei [11]) [µM] | MIC (Klebsiella pneumoniae [13]) [µM] | MIC (Aspergillus flavus [16]) [µM] | MIC (Escherichia coli [17]) [µM] | MIC [19] [µM] | SMILES | diameter of the inhibition zone (DIZ) (Aspergillus flavus [1]) [mm] | diameter of the inhibition zone (DIZ) (Escherichia coli [2]) [mm] | Time (Mus musculus [5]) [s] | diameter of the inhibition zone (DIZ) (Staphylococcus aureus [6]) [mm] | Time (Mus musculus [8]) [s] | diameter of the inhibition zone (DIZ) (Pseudomonas aeruginosa [9]) [mm] | Time (Mus musculus [10]) [s] | diameter of the inhibition zone (DIZ) (Talaromyces marneffei [12]) [mm] | diameter of the inhibition zone (DIZ) [14] [mm] | diameter of the inhibition zone (DIZ) (Klebsiella pneumoniae [15]) [mm] | diameter of the inhibition zone (DIZ) (Aspergillus fumigatus [18]) [mm] | Activity (Rattus norvegicus) |
| --- | --- | --- | --- | --- | --- | --- | --- | --- | --- | --- | --- | --- | --- | --- | --- | --- | --- | --- | --- | --- |
| 15.1 (≈ 6.25 µg/mL) | 30.1 (≈ 12.5 µg/mL) | 15.1 (≈ 6.25 µg/mL) | 30.1 (≈ 12.5 µg/mL) | 15.1 (≈ 6.25 µg/mL) | 15.1 (≈ 6.25 µg/mL) | 15.1 (≈ 6.25 µg/mL) | 15.1 (≈ 6.25 µg/mL) | COc1ccc(Br)c(-c2nnc3sc(-c4cc(C)cc(C)c4)nn23)c1 | 16 | 16 | 2.075 | 11 | 2.238 | 16 | 2.175 | 11 | 16 | 16 | 16 | – |
| 15 (≈ 6.25 µg/mL) | 29.9 (≈ 12.5 µg/mL) | 15 (≈ 6.25 µg/mL) | 29.9 (≈ 12.5 µg/mL) | 15 (≈ 6.25 µg/mL) | 15 (≈ 6.25 µg/mL) | 15 (≈ 6.25 µg/mL) | 15 (≈ 6.25 µg/mL) | COc1ccc(Br)c(-c2nnc3sc(-c4ccc(C)cc4O)nn23)c1 | 16 | 16 | 3.321 | 11 | 3.121 | 16 | 2.388 | 11 | 16 | 16 | 16 | Active |

— ChEMBL document CHEMBL1955832, “Facile synthesis, characterization and pharmacological activities of 3,6-disubstituted 1,2,4-triazolo[3,4-b][1,3,4]thiadiazoles and 5,6-dihydro-3,6-disubstituted-1,2,4-triazolo[3,4-b][1,3,4]thiadiazoles” (2012)
